Results as given in ChEMBL document CHEMBL1153584 (Eur J Med Chem, 2009).
Converted amounts (≈) assume the structure as drawn.

Assays:
Assay type in all cases: functional, cell-based
A549 = assay: Anticancer activity against human A549 cells after 72 hrs by sulforhodamine B assay; details: A549, 72 h
SK-OV-3 = assay: Anticancer activity against human SKOV3 cells after 72 hrs by sulforhodamine B assay; details: SK-OV-3, 72 h
Summary of the method: (§1)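 Cells kept in RPMI 1640 with 10% FBS and passaged with trypsin-EDTA. Seeded at 1-2 × 10^4 cells/well and grown 24 h, then given compounds dissolved in culture medium, in triplicate. Exposure 48 h at 37 °C in 5% CO2. Fixed with cold 10% TCA, stained with 0.4% SRB in 1% acetic acid, dye solubilized in 10 mM Tris base (pH 10.5), absorbance read at 520 nm. IC50 is the concentration giving 50% inhibition.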

SK-MEL-2 = assay: Anticancer activity against human SK-MEL-2 cells after 72 hrs by sulforhodamine B assay; details: SK-MEL-2, 72 h; summary of the method: as §1
HCT-15 = assay: Anticancer activity against human HCT15 cells after 72 hrs by sulforhodamine B assay; details: HCT-15, 72 h; summary of the method: as §1
XF498 = assay: Anticancer activity against human XF498 cells after 72 hrs by sulforhodamine B assay; details: XF498, 72 h; summary of the method: as §1

CC1CCN(C(=O)CCCC[C@@H](C)O[C@@H]2O[C@@H](C)[C@H](O[C@@H]3O[C@@H](C)[C@H](O)C[C@H]3O)C[C@H]2O[C@@H]2O[C@@H](C)[C@H](O)C[C@H]2O)CC1
IC50 (A549): 0.06 µg/mL (≈ 0.0971 µM)
IC50 (SK-OV-3): 0.03 µg/mL (≈ 0.0486 µM)
IC50 (SK-MEL-2): 0.03 µg/mL (≈ 0.0486 µM)
IC50 (HCT-15): 0.02 µg/mL (≈ 0.0324 µM)
IC50 (XF498): 0.06 µg/mL (≈ 0.0971 µM)

CCc1ccc(NC(=O)CCCC[C@@H](C)O[C@@H]2O[C@@H](C)[C@H](O)C[C@H]2O)cc1
IC50 (A549): 0.34 µg/mL (≈ 0.896 µM)
IC50 (SK-OV-3): 0.24 µg/mL (≈ 0.632 µM)
IC50 (SK-MEL-2): 0.11 µg/mL (≈ 0.29 µM)
IC50 (HCT-15): 0.2 µg/mL (≈ 0.527 µM)
IC50 (XF498): 0.25 µg/mL (≈ 0.659 µM)

CCCCCC[C@@H](C)O[C@@H]1O[C@@H](C)[C@H](O)C[C@H]1O[C@@H]1O[C@@H](C)[C@H](OC(=O)CCCC)C[C@H]1OC(=O)CCCC
IC50 (A549): 0.78 µg/mL (≈ 1.4 µM)
IC50 (SK-OV-3): 0.73 µg/mL (≈ 1.31 µM)
IC50 (SK-MEL-2): 0.43 µg/mL (≈ 0.77 µM)
IC50 (HCT-15): 0.21 µg/mL (≈ 0.376 µM)
IC50 (XF498): 0.45 µg/mL (≈ 0.805 µM)

C=CCN1CCN(C(=O)CCCC[C@@H](C)O[C@@H]2O[C@@H](C)[C@H](O)C[C@H]2O)CC1
IC50 (A549): 0.54 µg/mL (≈ 1.4 µM)
IC50 (SK-OV-3): 0.32 µg/mL (≈ 0.832 µM)
IC50 (SK-MEL-2): 0.53 µg/mL (≈ 1.38 µM)
IC50 (HCT-15): 0.34 µg/mL (≈ 0.884 µM)
IC50 (XF498): 0.62 µg/mL (≈ 1.61 µM)

C[C@H](CCCCCCN=[N+]=[N-])O[C@@H]1O[C@@H](C)[C@H](O[C@@H]2O[C@@H](C)[C@H](O)C[C@H]2O)C[C@H]1O[C@@H]1O[C@@H](C)[C@H](O)C[C@H]1O
IC50 (A549): 0.24 µg/mL (≈ 0.427 µM)
IC50 (SK-OV-3): 0.14 µg/mL (≈ 0.249 µM)
IC50 (SK-MEL-2): 0.33 µg/mL (≈ 0.588 µM)
IC50 (HCT-15): 0.14 µg/mL (≈ 0.249 µM)
IC50 (XF498): 0.43 µg/mL (≈ 0.766 µM)

C[C@@H]1O[C@H]2O[C@@H](C)CCCCCCCCC(=O)O[C@@H]3C[C@@H](O)[C@@H](O[C@H]3C)O[C@@H]2C[C@H]1O
IC50 (A549): 0.63 µg/mL (≈ 1.42 µM)
IC50 (SK-OV-3): 0.73 µg/mL (≈ 1.64 µM)
IC50 (SK-MEL-2): 0.33 µg/mL (≈ 0.742 µM)
IC50 (HCT-15): 0.65 µg/mL (≈ 1.46 µM)
IC50 (XF498): 0.34 µg/mL (≈ 0.765 µM)

C=CCCCCOC(=O)CCCC[C@@H](C)O[C@@H]1O[C@@H](C)[C@H](O)C[C@H]1O
IC50 (A549): 0.12 µg/mL (≈ 0.335 µM)
IC50 (SK-OV-3): 0.31 µg/mL (≈ 0.865 µM)
IC50 (SK-MEL-2): 0.22 µg/mL (≈ 0.614 µM)
IC50 (HCT-15): 0.12 µg/mL (≈ 0.335 µM)
IC50 (XF498): 0.15 µg/mL (≈ 0.418 µM)

C[C@H](CCCCC(=O)O)O[C@@H]1O[C@@H](C)[C@H](O)C[C@H]1O [DAUMONE]
IC50 (A549): 0.03 µg/mL (≈ 0.109 µM)
IC50 (SK-OV-3): 0.02 µg/mL (≈ 0.0724 µM)
IC50 (SK-MEL-2): 0.07 µg/mL (≈ 0.253 µM)
IC50 (HCT-15): 0.05 µg/mL (≈ 0.181 µM)
IC50 (XF498): 0.09 µg/mL (≈ 0.326 µM)

C[C@@H]1CCCCCCCCC(=O)O[C@@H]2C[C@@H](O)[C@H](C)O[C@H]2O[C@@H]2C[C@@H](O)[C@H](C)O[C@H]2O1
IC50 (A549): 0.57 µg/mL (≈ 1.28 µM)
IC50 (SK-OV-3): 0.14 µg/mL (≈ 0.315 µM)
IC50 (SK-MEL-2): 0.44 µg/mL (≈ 0.99 µM)
IC50 (HCT-15): 0.54 µg/mL (≈ 1.21 µM)
IC50 (XF498): 0.43 µg/mL (≈ 0.967 µM)

C[C@H](CCCCC(=O)OCc1cccc(Oc2ccccc2)c1)O[C@@H]1O[C@@H](C)[C@H](O)C[C@H]1O
IC50 (A549): 0.24 µg/mL (≈ 0.523 µM)
IC50 (SK-OV-3): 0.54 µg/mL (≈ 1.18 µM)
IC50 (SK-MEL-2): 0.13 µg/mL (≈ 0.284 µM)
IC50 (HCT-15): 0.75 µg/mL (≈ 1.64 µM)
IC50 (XF498): 0.52 µg/mL (≈ 1.13 µM)

COC(=O)CCCC[C@@H](C)O[C@@H]1O[C@@H](C)[C@H](O[C@@H]2O[C@@H](C)[C@H](O)C[C@H]2O)C[C@H]1O[C@@H]1O[C@@H](C)[C@H](O)C[C@H]1O
IC50 (A549): 0.13 µg/mL (≈ 0.236 µM)
IC50 (SK-OV-3): 0.14 µg/mL (≈ 0.254 µM)
IC50 (SK-MEL-2): 0.41 µg/mL (≈ 0.745 µM)
IC50 (HCT-15): 0.21 µg/mL (≈ 0.381 µM)
IC50 (XF498): 0.19 µg/mL (≈ 0.345 µM)

CCCCCCCCCCCCCCNC(=O)CCCC[C@@H](C)O[C@@H]1O[C@@H](C)[C@H](O)C[C@H]1O
IC50 (A549): 0.16 µg/mL (≈ 0.339 µM)
IC50 (SK-OV-3): 0.24 µg/mL (≈ 0.509 µM)
IC50 (SK-MEL-2): 0.11 µg/mL (≈ 0.233 µM)
IC50 (HCT-15): 0.31 µg/mL (≈ 0.657 µM)
IC50 (XF498): 0.42 µg/mL (≈ 0.89 µM)

C[C@H](CCCCC(=O)Nc1cccc(Br)c1)O[C@@H]1O[C@@H](C)[C@H](O[C@@H]2O[C@@H](C)[C@H](O)C[C@H]2O)C[C@H]1O[C@@H]1O[C@@H](C)[C@H](O)C[C@H]1O
IC50 (A549): 0.07 µg/mL (≈ 0.101 µM)
IC50 (SK-OV-3): 0.07 µg/mL (≈ 0.101 µM)
IC50 (SK-MEL-2): 0.09 µg/mL (≈ 0.13 µM)
IC50 (HCT-15): 0.02 µg/mL (≈ 0.029 µM)
IC50 (XF498): 0.05 µg/mL (≈ 0.0724 µM)

C[C@H](CCCCC(=O)NCc1ccco1)O[C@@H]1O[C@@H](C)[C@H](O[C@@H]2O[C@@H](C)[C@H](O)C[C@H]2O)C[C@H]1O[C@@H]1O[C@@H](C)[C@H](O)C[C@H]1O
IC50 (A549): 0.08 µg/mL (≈ 0.13 µM)
IC50 (SK-OV-3): 0.01 µg/mL (≈ 0.0162 µM)
IC50 (SK-MEL-2): 0.04 µg/mL (≈ 0.065 µM)
IC50 (HCT-15): 0.06 µg/mL (≈ 0.0974 µM)
IC50 (XF498): 0.07 µg/mL (≈ 0.114 µM)

CCCCCC[C@H](CCCCCCCCCCC(=O)OC)O[C@@H]1O[C@@H](C)[C@H](O[C@@H]2O[C@@H](C)[C@H](O)C[C@H]2O)C[C@H]1O[C@@H]1O[C@@H](C)[C@H](O)C[C@H]1O
IC50 (A549): 0.12 µg/mL (≈ 0.17 µM)
IC50 (SK-OV-3): 0.24 µg/mL (≈ 0.34 µM)
IC50 (SK-MEL-2): 0.32 µg/mL (≈ 0.454 µM)
IC50 (HCT-15): 0.1 µg/mL (≈ 0.142 µM)
IC50 (XF498): 0.32 µg/mL (≈ 0.454 µM)

CCCCCC[C@H](CCCCCCCCCCC(=O)O)O[C@@H]1O[C@@H](C)[C@H](O[C@@H]2O[C@@H](C)[C@H](O)C[C@H]2O)C[C@H]1O
IC50 (A549): 0.64 µg/mL (≈ 1.14 µM)
IC50 (SK-OV-3): 0.32 µg/mL (≈ 0.571 µM)
IC50 (SK-MEL-2): 0.33 µg/mL (≈ 0.588 µM)
IC50 (HCT-15): 0.53 µg/mL (≈ 0.945 µM)
IC50 (XF498): 0.43 µg/mL (≈ 0.767 µM)

C[C@H](CCCCC1CO1)O[C@@H]1O[C@@H](C)[C@H](O[C@@H]2O[C@@H](C)[C@H](O)C[C@H]2O)C[C@H]1O[C@@H]1O[C@@H](C)[C@H](O)C[C@H]1O (some centres undefined)
IC50 (A549): 0.76 µg/mL (≈ 1.42 µM)
IC50 (SK-OV-3): 0.14 µg/mL (≈ 0.262 µM)
IC50 (SK-MEL-2): 0.65 µg/mL (≈ 1.22 µM)
IC50 (HCT-15): 0.21 µg/mL (≈ 0.393 µM)
IC50 (XF498): 0.65 µg/mL (≈ 1.22 µM)

COc1cccc2c1C(=O)c1c(O)c3c(c(O)c1C2=O)C[C@@](O)(C(=O)CO)C[C@@H]3O[C@H]1C[C@H](N)[C@H](O)[C@H](C)O1 [DOXORUBICIN]
IC50 (SK-OV-3): 0.024 µg/mL (≈ 0.0442 µM)
IC50 (SK-MEL-2): 0.015 µg/mL (≈ 0.0276 µM)
IC50 (HCT-15): 0.02 µg/mL (≈ 0.0368 µM)
IC50 (XF498): 0.19 µg/mL (≈ 0.35 µM)

C[C@H](CCCCC(=O)NCCCN1CCCC1=O)O[C@@H]1O[C@@H](C)[C@H](O)C[C@H]1O
IC50 (A549): 0.76 µg/mL (≈ 1.9 µM)
IC50 (SK-OV-3): 0.65 µg/mL (≈ 1.62 µM)
IC50 (SK-MEL-2): 0.33 µg/mL (≈ 0.824 µM)
IC50 (HCT-15): 0.54 µg/mL (≈ 1.35 µM)
IC50 (XF498): 0.25 µg/mL (≈ 0.624 µM)
